Screening results from PubChem BioAssay.
In the library only some 11% were active in any assay of this set; here they are far more common.
M1 ag: M1 muscarinic receptor agonists, primary screen, CHO-M1 cells, Fluo-4 calcium, agonist mode. Muscarinic acetylcholine receptor M1. Fluo-4 calcium fluorescence; stronger effect = higher value. B-score at 10 µM. hit rate 3% among 64,000;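 active = fluorescence rise, raw or as B-score row- and column-corrected plate score, outside the 99.7% band of its plate's samples, either direction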
mHtt clearance: clearance of mutant huntingtin inclusions, primary screen, imaging, HeLa Exon1htt(103Q)mCFP, confocal imaging | aggregate imaging; zero = plate's median compound well | inhibition, % at 1.5 µM | hit rate 0.42% among 47,000;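 active = inhibition of aggregate fluorescence above about 70%, also judged a hit by eye on the cell image, limit read from the data, passing the limit was not always enough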;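 also: cells exposed to compound for three days before fixation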
D1 allo mod: D1 CRE-luciferase signal change, two-sided – cell-based, HEK293 D1, dopamine EC30, D1 allosteric modulator project, primary screen; D(1A) dopamine receptor (Homo sapiens), P21728; B-score at 10 µM; AID 641, 2007; hit rate 5.9% among 58,000; dopamine EC30 potentiation; actives deviate in either direction;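 active = luminescence count or its row- and column-corrected plate score outside the 99.7% band of the plate's sample wells, on either side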
SF-1 act: activators of human SF-1, primary screen, cell-based, CHO-K1, Gal4-SF-1 LBD, luciferase luminescence | CHO-K1 Gal4-SF-1 LBD luciferase reporter; % increase over DMSO SF-1-specific signal | activation, % at 10 µM | hit rate 1.9% among 65,000;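 active = activation above the mean activation of all tested compounds plus 3 SD, cut at about 50% in these data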
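Material: Gal4–SF-1 LBD one-hybrid luciferase reporter in CHO-K1 cells | Amount: 4,000 cells per well | Compound dosing: 10 µM single point, 1% DMSO | Schedule: 20 h compound treatment, 37 °C | Measured by: SteadyLite luciferase luminescence | Evaluation: Percent activation versus DMSO | Control set: DMSO-treated SF-1-transfected cells as negative, DMSO-treated mock-transfected cells lacking SF-1 as background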
M1 antag: antagonists of rat M1 muscarinic receptor; B-score at 10 µM; AID 628, 2007; hit rate 3.4% among 64,000; CHO-M1 cells, Fluo-4 calcium, ACh EC80 antagonist mode; stronger effect = lower value; Muscarinic acetylcholine receptor M1 (Rattus norvegicus), P08482;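 active = calcium fluorescence response, raw or row-and-column corrected B-score, differing from the plate sample mean either way at a set confidence level, mostly lower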
Target sequence (P08482 whole entry, looked up): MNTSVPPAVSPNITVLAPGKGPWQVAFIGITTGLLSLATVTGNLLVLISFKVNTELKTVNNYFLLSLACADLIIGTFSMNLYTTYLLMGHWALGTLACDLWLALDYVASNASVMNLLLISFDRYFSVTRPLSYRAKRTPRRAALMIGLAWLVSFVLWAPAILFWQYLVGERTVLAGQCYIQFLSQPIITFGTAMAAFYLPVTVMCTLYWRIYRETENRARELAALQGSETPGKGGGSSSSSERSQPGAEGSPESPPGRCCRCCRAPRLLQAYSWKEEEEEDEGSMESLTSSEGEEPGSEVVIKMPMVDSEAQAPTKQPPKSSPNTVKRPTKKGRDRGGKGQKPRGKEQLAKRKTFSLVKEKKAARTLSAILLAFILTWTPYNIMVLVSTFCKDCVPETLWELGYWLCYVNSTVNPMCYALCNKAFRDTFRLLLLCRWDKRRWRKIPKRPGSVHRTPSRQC
RORa activator: activators of orphan receptor RORA, primary screen, cell-based, luminescence; CHO-K1 Gal4-RORA LBD luciferase reporter; percent increase over mock-subtracted basal signal; hit rate 1.5% among 65,000; activation, % at 10 µM; Nuclear receptor ROR-alpha (Homo sapiens), P35398;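 active = activation above the mean of all tested compounds plus 3 SD, cut at about 49% in these data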;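 also: 0% = DMSO-treated RORA cells and 100% = added signal equal to DMSO minus mock-transfected cells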
An asterisk follows results filed as active; i = inactive; x = not tested or not shown.

SMILES	M1 ag	mHtt clearance	D1 allo mod	SF-1 act	M1 antag	RORa activator
Cc1cccc(C)c1Nc1nc2ccccc2o1	-1	x	0.72	1	-0.31	-2
CCOC(=O)N1CCN(C(=O)c2oc3ccc(S(=O)(=O)N4CCOCC4)cc3c2C)CC1	0.17	x	x	1	-0.27	14
CCCCCCOc1ccc(OCC(O)CN2C(=O)NC(C)(C)C2=O)cc1 (configuration not stated)	0.023	x	0.066	36	0.047	62*
COc1ccc(C(=O)Nc2ccc3oc(-c4cccc(F)c4)nc3c2)cc1OC	0.057	x	x	12	-0.088	2
COc1ccc(CN(Cc2nc3ccccc3c(=O)[nH]2)C(=O)C(C)(C)C)cc1	-0.77	x	-4.9*	-12	0.82	-6
CCCN1C=CC(=C2C(=O)c3ccccc3C2=O)C=C1	-0.43	x	-5.7*	-93	0.06	-91
CCSc1nnc(NC(=O)c2cccnc2)s1	0	39	0.75	13	1.7	41
CCCOC(=O)c1ccc(-c2c(C)noc2-c2ccc(OC)cc2O)o1	1.2	20	0.076	-8	-0.3	-18
c1coc(-c2nnc(NC3=NCCC3)o2)c1	-0.58	x	-0.81	61*	-0.024	32
Fc1ccc(CNc2ncnc3c2cnn3-c2ccccc2)cc1	0.4	64	0.72	42	0.42	8
COc1ccc(-c2nn(C)c(=O)c3ccccc23)cc1NC(=O)COc1ccc(C)cc1	x	-11	x	x	x	x
CC12C(=O)N(c3nccs3)C(=O)C1C1C=CC2C1 (configuration not stated)	0.73	x	0.031	-4	0	3
COc1ccccc1Nc1nc(N)nc(CN2CCOCC2)n1	1.5	x	0.58	-11	1.2	-3
CCOC(=O)Nc1cccc(NC(=O)c2cc(OC)cc(OC)c2)c1	0.7	19	-0.023	12	-0.028	22
Clc1ccc(-n2ncc3c(NCc4cccs4)ncnc32)cc1	-0.71	x	x	74*	-1.1	44
CC(C)NC(=O)CSc1nncn1-c1ccccc1	-0.57	x	-0.62	12	-0.00086	3
CCSc1nnc(-c2cccs2)o1	-0.37	-87	0.26	3	0.0066	17
c1coc(-c2nc(-c3ccncc3)no2)c1	0	26	x	50*	1.2	48
CCC(C)c1ccc(O)c(NC(=O)c2cncc(Br)c2)c1 (configuration not stated)	-0.47	11	1.1	1	-0.2	-3
COC(=O)c1nnn(-c2nonc2N)c1-c1cccs1	0.091	28	2.7	-8	-0.13	-18
CCOC(=O)c1sc(=NC(=O)c2cccc(OC)c2)n(C)c1C	0.0033	20	0.55	57*	-0.24	33
Cc1ccc(C)c(C(=O)CSc2n[nH]c(C(C)C)n2)c1	-0.51	8	-6*	2	0.47	0
Cc1[nH]nc2c1C1(CCN(Cc3ccccc3)CC1)C(C#N)=C(N)O2	4.1*	x	-0.46	0	0.35	-15
Nc1cc(N)cc(-c2nc3ccccc3[nH]2)c1	0.37	-52	-1.4	32	0.018	0
Cc1cc(C)n(-c2ccc(C(=O)NC3=NCCS3)cc2)n1	-0.46	3	-0.38	33	-1	51*
SMILES	M1 ag	mHtt clearance	D1 allo mod	SF-1 act	M1 antag	RORa activator
Cc1cc(C)n(-c2ccc(C(=O)Nc3nc4ccccc4s3)cc2)n1	-0.51	x	0.095	26	-0.29	49*
OC1(c2cccc(C(F)(F)F)c2)CCN(c2ncnc3c2[nH]c2ccccc23)CC1	2.7	x	0.39	-22	-1.8	-24
COCCNC(=O)c1ccc2c(c1)nc(C)n2-c1cc(OC)c(OC)c(OC)c1	0.31	65	0.35	13	0.89	4
Brc1cnn(-c2nc(N3CCOCC3)nc(N3CCOCC3)n2)c1	0.88	x	3.6*	15	-0.38	-29
CC(=O)c1sc(NC(=O)C2COc3ccccc3O2)nc1C (configuration not stated)	-0.51	i	-8.5*	6	-0.18	10
CCNc1nc(N)nc(Oc2ccc(C(=O)OC)cc2)n1	0.069	x	2.4	44	0.0086	56*
CCC(=O)Nc1ccc(NC(=O)c2ccccn2)cn1	0.036	x	-2.9	39	0.18	65*
O=C(COc1ccc(F)c(Cl)c1)c1ccc[nH]1	-0.41	-8	0.44	11	0.02	-5
CCOC(=O)c1[nH]c(C)c(C(=O)Nc2ccccc2C)c1C	0.043	x	-0.081	26	0.26	81*
Clc1ccccc1OCCn1ccnc1	0.068	-55	0.049	-17	-0.39	-4
CCCOC(=O)c1ccc(NC(=O)c2ccoc2C)cc1	-0.7	44	-1.1	63*	-0.095	42
CCn1c(SCC(=O)OC(C)C)nnc1-c1cccc(Cl)c1	-0.32	x	-0.06	-1	x	7
COc1cc2c(cc1NC(=O)C1CCCO1)oc1ccccc12 (configuration not stated)	-0.083	28	x	78*	0.48	58*
CCOC(=O)N1CCC(NC(=O)c2ccc3c(c2)sc2nc(-c4ccc(OC)cc4)cn23)CC1	x	-24	x	39	x	23
CCOc1ccccc1NC(=O)c1c(NC(=O)CNCc2ccco2)sc2c1CCC2	-0.59	x	0.26	-6	-8.1*	-2
O=C(CSc1nc2c(c(=O)n1-c1ccc(F)cc1)SCC2)N1CCCC1	1.8	-13	-0.78	-8	-0.16	-9
CCc1cccc(NC(=O)Nc2cccs2)c1	1.5	x	-0.073	32	-0.64	63*
CCC(=O)c1cc(-c2nc3ccccc3n2C)n(C)c1	0.66	-61	0.27	-11	-1.6	-14
C=CCn1c(-c2ccc(N)cc2)nc2ccccc21	1	-72	-1.5	57*	-1.6	38
Cn1c(=O)c(=O)n(C)c2cc(S(=O)(=O)N3CCN(c4cccc(C(F)(F)F)c4)CC3)ccc21	0.87	-20	0.18	11	0.24	-29
CCOC(=O)Cn1c(=O)oc2cc(S(=O)(=O)NCCc3ccc(C)cc3)ccc21	-0.99	-74	x	x	-0.7	x
